Experimental data reported in ChEMBL document CHEMBL1828561, “Identification of a potent and selective free fatty acid receptor 1 (FFA1/GPR40) agonist with favorable physicochemical and in vitro ADME properties” (J Med Chem, 2011).
In brackets after ≈: the same amount, converted by molar mass. Activity calls are given as the source filed them. The calls are words filed in the database; no cut-off is given here.

Tests used:
[1] = test system: 1321-N1; experiment: Selectivity for human FFA1 receptor expressed in human 1321N1 cells over 5HT2A receptor; type: cell-based
[2] = test system: 1321-N1; experiment: Selectivity for human FFA1 receptor expressed in human 1321N1 cells over 5HT2B receptor; type: cell-based
[3] = test system: 1321-N1; experiment: Selectivity for human FFA1 receptor expressed in human 1321N1 cells over 5HT3 receptor; type: cell-based
[4] = test system: 1321-N1; experiment: Selectivity for human FFA1 receptor expressed in human 1321N1 cells over 5HT5a receptor; type: cell-based
[5] = test system: 1321-N1; experiment: Selectivity for human FFA1 receptor expressed in human 1321N1 cells over 5HT7 receptor; type: cell-based
[6] = test system: 1321-N1; experiment: Selectivity for human FFA1 receptor expressed in human 1321N1 cells over VPAC1 receptor; type: cell-based
[7] = test system: 1321-N1; experiment: Selectivity for human FFA1 receptor expressed in human 1321N1 cells over V1a receptor; type: cell-based
[8] = test system: 1321-N1; experiment: Selectivity for human FFA1 receptor expressed in human 1321N1 cells over Ca2+ channel; type: cell-based
[9] = test system: 1321-N1; experiment: Selectivity for human FFA1 receptor expressed in human 1321N1 cells over Kv channel; type: cell-based
[10] = test system: 1321-N1; experiment: Selectivity for human FFA1 receptor expressed in human 1321N1 cells over Na+ channel; type: cell-based
[11] = test system: 1321-N1; experiment: Selectivity for human FFA1 receptor expressed in human 1321N1 cells over Cl- channel; type: cell-based
[12] = test system: 1321-N1; experiment: Selectivity for human FFA1 receptor expressed in human 1321N1 cells over 5HT transporter; type: cell-based
[13] = Aqueous solubility of the compound in PBS at pH 7.4; type: physicochemical
Method in brief: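 Solubility measured in PBS at pH 7.4.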

[14] = Octanol-phosphate buffer partition coefficient, log D of the compound at pH 7.4 by HPLC analysis; type: physicochemical
[15] = Chemical stability of the compound in PBS at 37 degC for 12 days; type: physicochemical; details: read-out: Stability
Method in brief: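 Stability followed in PBS at 37 °C over 12 days.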

[16] = Plasma protein binding in human; type: ADME, cell-free; details: read-out: PPB (converted)
[17] = molecular target: T1, CYP1A2 (Homo sapiens, UniProt P05177); experiment: Inhibition of CYP1A2 at 10 uM; type: ADME
T1 sequence (P05177 whole entry): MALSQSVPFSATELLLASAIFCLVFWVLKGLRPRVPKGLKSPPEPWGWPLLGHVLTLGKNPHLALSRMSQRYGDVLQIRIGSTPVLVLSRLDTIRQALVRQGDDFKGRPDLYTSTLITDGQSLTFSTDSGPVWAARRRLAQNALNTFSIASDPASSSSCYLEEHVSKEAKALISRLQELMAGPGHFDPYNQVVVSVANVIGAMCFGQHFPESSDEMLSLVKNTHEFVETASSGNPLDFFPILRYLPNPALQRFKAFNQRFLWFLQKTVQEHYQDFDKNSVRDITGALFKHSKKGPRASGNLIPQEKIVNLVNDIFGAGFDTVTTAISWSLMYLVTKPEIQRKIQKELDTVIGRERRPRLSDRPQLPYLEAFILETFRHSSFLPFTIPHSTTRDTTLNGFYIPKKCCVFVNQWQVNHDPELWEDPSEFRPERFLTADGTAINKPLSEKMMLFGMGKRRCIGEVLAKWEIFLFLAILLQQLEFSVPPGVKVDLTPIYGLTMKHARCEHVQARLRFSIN

[18] = molecular target: CYP2D6 (Homo sapiens, UniProt P10635); experiment: Inhibition of CYP2D6 at 10 uM; type: ADME
Chain of CYP2D6 (P10635 whole entry): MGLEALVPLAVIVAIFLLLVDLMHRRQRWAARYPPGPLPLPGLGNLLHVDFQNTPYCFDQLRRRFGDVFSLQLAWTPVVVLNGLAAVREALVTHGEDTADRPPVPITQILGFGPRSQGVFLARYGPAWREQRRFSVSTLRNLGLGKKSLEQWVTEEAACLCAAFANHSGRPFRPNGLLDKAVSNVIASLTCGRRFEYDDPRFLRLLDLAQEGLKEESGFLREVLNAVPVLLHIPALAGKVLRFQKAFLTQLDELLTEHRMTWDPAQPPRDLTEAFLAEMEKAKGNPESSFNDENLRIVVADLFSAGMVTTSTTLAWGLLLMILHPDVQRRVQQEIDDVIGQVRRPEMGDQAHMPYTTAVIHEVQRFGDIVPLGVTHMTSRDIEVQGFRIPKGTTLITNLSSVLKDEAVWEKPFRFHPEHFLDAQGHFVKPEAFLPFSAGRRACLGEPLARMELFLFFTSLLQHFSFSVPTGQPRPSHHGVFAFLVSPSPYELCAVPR

[19] = molecular target: Free fatty acid receptor 1 (Homo sapiens, UniProt O14842); experiment: Agonist activity at human FFA1 receptor expressed in human HEK293 assessed as movement of cellular constitiuent by DMR assay; type: functional, cell-based
Chain of Free fatty acid receptor 1 (O14842 whole entry): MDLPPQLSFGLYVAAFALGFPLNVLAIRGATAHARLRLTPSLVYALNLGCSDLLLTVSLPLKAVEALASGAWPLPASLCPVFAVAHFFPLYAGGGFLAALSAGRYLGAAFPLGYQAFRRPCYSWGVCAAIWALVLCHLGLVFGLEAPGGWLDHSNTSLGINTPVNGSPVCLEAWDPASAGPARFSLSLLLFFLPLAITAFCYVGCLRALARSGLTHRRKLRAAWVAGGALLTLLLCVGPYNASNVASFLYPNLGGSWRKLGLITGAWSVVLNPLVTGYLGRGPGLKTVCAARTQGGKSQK
Method in brief: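 FFA1-HEK cells (doxycycline-inducible FLAG-hFFA1, HEK293), 15 000/well on fibronectin-coated 384-well Epic plates, 20–24 h culture. Washed in HBSS/20 mM HEPES, equilibrated 1 h at 28 °C, baseline read, compound added.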

[20] = molecular target: Free fatty acid receptor 1 (Rattus norvegicus) (UniProt Q8K3T4); experiment: Agonist activity at FFA1 receptor in rat INS-1E cells assessed as movement of cellular constitiuent by DMR assay; type: functional, cell-based
Chain of Free fatty acid receptor 1 (Rattus norvegicus) (Q8K3T4 whole entry): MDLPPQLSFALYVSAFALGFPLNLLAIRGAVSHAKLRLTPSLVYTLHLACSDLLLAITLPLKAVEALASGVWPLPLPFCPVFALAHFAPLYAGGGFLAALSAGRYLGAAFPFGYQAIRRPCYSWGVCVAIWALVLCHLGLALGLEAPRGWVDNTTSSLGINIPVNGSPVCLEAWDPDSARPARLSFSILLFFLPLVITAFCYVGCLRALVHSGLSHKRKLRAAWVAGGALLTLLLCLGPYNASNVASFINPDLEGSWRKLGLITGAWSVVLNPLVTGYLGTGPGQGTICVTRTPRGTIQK
Method in brief: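 Label-free DMR on an Epic optical biosensor. Rat INS-1E cells, 30 000/well on fibronectin-coated 384-well sensor plates, cultured 20–24 h to confluence. Washed in HBSS/20 mM HEPES and equilibrated 1 h at 28 °C. Baseline read, compound added, wavelength shift (pm) monitored ≥5000 s. Antagonist line: 0.3 μM agonist with the FFA1 antagonist over a concentration range, pIC50 derived, n = 4.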

[21] = molecular target: Free fatty acid receptor 1 (Rattus norvegicus) (UniProt Q8K3T4); experiment: Agonist activity at FFA1 receptor in rat INS-1E cells assessed as increase in glucose-stimulated insulin production at 10 uM after 1 hr by radioimmunoassay in presence of 2.8 mM glucose; type: functional, cell-based
Method in brief: (§1)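 Rat INS-1E cells seeded at 100 000 cells/mL in 24-well plates for 2 days. Incubated 1 h at 37 °C in pH 7.4 HEPES-bicarbonate saline with 1 mM CaCl2 and 0.5 g/L fatty-acid-free BSA plus test substance. Secreted insulin and acid-ethanol-extracted content measured by radioimmunoassay. Mean ± SE, n = 8.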

[22] = molecular target: Free fatty acid receptor 1 (Rattus norvegicus) (UniProt Q8K3T4); experiment: Agonist activity at FFA1 receptor in rat INS-1E cells assessed as increase in glucose-stimulated insulin production at 10 uM after 1 hr by radioimmunoassay in presence of 12 mM glucose; type: functional, cell-based; method in brief: as §1
[23] = test system: HEK293; experiment: Selectivity for human FFA1 receptor expressed in human 1321N1 cells over human FFA3 receptor expressed in HEK293 cells at 10 uM; type: cell-based
[24] = test system: 1321-N1; experiment: Selectivity for human FFA1 receptor expressed in human 1321N1 cells over PPARgamma receptor; type: cell-based
[25] = test system: 1321-N1; experiment: Selectivity for human FFA1 receptor expressed in human 1321N1 cells over alpha1 receptor; type: cell-based
[26] = test system: 1321-N1; experiment: Selectivity for human FFA1 receptor expressed in human 1321N1 cells over beta2 receptor; type: cell-based
[27] = test system: 1321-N1; experiment: Selectivity for human FFA1 receptor expressed in human 1321N1 cells over D1 receptor; type: cell-based
[28] = test system: 1321-N1; experiment: Selectivity for human FFA1 receptor expressed in human 1321N1 cells over […]; type: cell-based
[29] = test system: 1321-N1; experiment: Selectivity for human FFA1 receptor expressed in human 1321N1 cells over ETA receptor; type: cell-based
[30] = test system: 1321-N1; experiment: Selectivity for human FFA1 receptor expressed in human 1321N1 cells over CXCR2 receptor; type: cell-based
[31] = test system: 1321-N1; experiment: Selectivity for human FFA1 receptor expressed in human 1321N1 cells over H1 receptor; type: cell-based
[32] = test system: 1321-N1; experiment: Selectivity for human FFA1 receptor expressed in human 1321N1 cells over H2 receptor; type: cell-based
[33] = test system: 1321-N1; experiment: Selectivity for human FFA1 receptor expressed in human 1321N1 cells over MC4 receptor; type: cell-based
[34] = test system: 1321-N1; experiment: Selectivity for human FFA1 receptor expressed in human 1321N1 cells over NK2 receptor; type: cell-based
[35] = test system: 1321-N1; experiment: Selectivity for human FFA1 receptor expressed in human 1321N1 cells over Y2 receptor; type: cell-based
[36] = test system: 1321-N1; experiment: Selectivity for human FFA1 receptor expressed in human 1321N1 cells over NTS1 receptor; type: cell-based
[37] = test system: 1321-N1; experiment: Selectivity for human FFA1 receptor expressed in human 1321N1 cells over Mu receptor; type: cell-based
[38] = test system: 1321-N1; experiment: Selectivity for human FFA1 receptor expressed in human 1321N1 cells over NOP receptor; type: cell-based
[39] = test system: 1321-N1; experiment: Selectivity for human FFA1 receptor expressed in human 1321N1 cells over 5HT1B receptor; type: cell-based

Work on O=C(O)CCc1ccc(C#Cc2cc(Cl)nc(Cl)c2)cc1 yielded a Selectivity ratio [1] of over 100, a Selectivity ratio [2] of over 100 and a Selectivity ratio [3] of over 100. For the same compound, the Selectivity ratio [4] was over 100, the Selectivity ratio [5] was over 100 and the Selectivity ratio [6] was over 100. For the same compound, the Selectivity ratio [7] was over 100, the Selectivity ratio [8] was over 100 and the Selectivity ratio [9] was over 100. It also gave a Selectivity ratio [10] of over 100, a Selectivity ratio [11] of over 100 and a Selectivity ratio [12] of over 100. For the same compound, the solubility [13] was 199 µM (≈ 63.7 µg/mL), the logD [14] was 1.97 and the remaining at 288 h [15] was 99.9%. For the same compound, the fraction unbound [16] was 0.031, the inhibition at 10 µM [17] was -7% and the inhibition at 10 µM [18] was 5%. The Activity [19] was “Active”, the Activity [20] was “Active” and the Activity [21] was “inactive”. The Activity [22] was 60%, the Selectivity ratio [23] was over 100 and the Selectivity ratio [24] was over 100. For the same compound, the Selectivity ratio [25] was over 100, the Selectivity ratio [26] was over 100 and the Selectivity ratio [27] was over 100. For the same compound, the Selectivity ratio [28] was over 100, the Selectivity ratio [29] was over 100 and the Selectivity ratio [30] was over 100. For the same compound, the Selectivity ratio [31] was over 100, the Selectivity ratio [32] was over 100 and the Selectivity ratio [33] was over 100. The Selectivity ratio [34] was over 100, the Selectivity ratio [35] was over 100 and the Selectivity ratio [36] was over 100. The Selectivity ratio [37] was over 100, the Selectivity ratio [38] was over 100 and the Selectivity ratio [39] was over 100.
